T cruzi growth-1 – blocks T. cruzi growth in NIH3T3 culture | 77,000 tested, 5.9% active | inhibition, % at 8.34 µM | AID 624255 | T. cruzi beta-gal in NIH3T3, GalScreen luminescence, 90 h;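 active means mean inhibition above about 93%, with at least 55% of replicates each passing it, limit read from the data, passing the limit was not always enough; inconclusive means only one of those two conditions holds; inactive means neither condition holds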
Pf Dd2 growth – blocks growth of Plasmodium falciparum Dd2 parasites | P. falciparum Dd2 growth, SYBR Green, 72 h; stronger effect = lower value | activity change, % at 10 µM | 94,000 tested, 2.3% active; in the data active means activity change below about -80%; inconclusive means no clear call, values can overlap the other calls
KDM4C inh – inhibitors of human demethylase GASC-1 KDM4C | Q9H3R0 | GST-KDM4C 2-372, H3K9me3 peptide, LANCE TR-FRET | inhibition, % at 12.5 µM | 96,000 tested, 0.15% active | AID 720574;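 active means mean replicate inhibition above about 25%, with at least 55% of replicates also reaching it, limit read from the data, passing the limit was not always enough; inconclusive means only one of those two conditions met; inactive means neither condition met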
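Test system – GST-tagged GASC-1 (JMJD2C) catalytic fragment, aa 2-372 · Medium – HEPES buffer, pH 7.5, plus ascorbate · Reagent – H3K9me3 peptide with Fe(II)/2OG · Compound – one test concentration per compound · Timing – 30 min reaction, 60 min detection, RT · Technique – TR-FRET with Eu antibody and ULight streptavidin, EDTA stop · Read-out basis – inhibition from TR-FRET ratio decrease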
IDH1 R132H inh – IDH1 R132H (human) inhibition. 70,000 tested, 0.18% active. IDH1 R132H reductase, diaphorase/resazurin fluorescence, 60 min. inhibition, % at 10 µM; in the data active means inhibition above about 34%; inconclusive means no clear call, values can overlap the other calls; inactive means below about 11%;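 further: 0% = DMSO and 100% = no enzyme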
Target sequence (O75874 whole entry R132H): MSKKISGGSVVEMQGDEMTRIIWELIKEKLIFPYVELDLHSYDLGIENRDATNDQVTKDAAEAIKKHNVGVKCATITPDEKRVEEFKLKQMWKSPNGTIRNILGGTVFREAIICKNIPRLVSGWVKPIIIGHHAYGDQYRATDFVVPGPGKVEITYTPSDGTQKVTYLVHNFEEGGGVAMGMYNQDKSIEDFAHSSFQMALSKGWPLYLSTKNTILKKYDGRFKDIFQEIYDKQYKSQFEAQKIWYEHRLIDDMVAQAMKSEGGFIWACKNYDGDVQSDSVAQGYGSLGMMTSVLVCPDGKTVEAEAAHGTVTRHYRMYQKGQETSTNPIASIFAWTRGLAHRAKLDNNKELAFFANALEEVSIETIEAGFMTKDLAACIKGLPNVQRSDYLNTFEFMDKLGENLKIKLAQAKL
T cruzi growth-2 – inhibitors of T. cruzi proliferation. shares compounds with T cruzi growth-1. T. cruzi beta-gal in NIH3T3, GalScreen luminescence, 90 h. inhibition, % at 8.35 µM. 5,600 tested, 72% active;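 active means mean replicate inhibition above about 95% and at least 55% of replicates individually reaching it, limit read from the data; inconclusive means only one of the two criteria is met; inactive means neither criterion is met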
T cruzi growth-3 – Trypanosoma cruzi proliferation inhibition; 5,600 tested, 21% active; inhibition, % at 2.09 µM; T. cruzi beta-gal in NIH3T3, GalScreen luminescence, 90 h; shares compounds with T cruzi growth-1; AID 651740;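 active means mean inhibition above about 95%, with at least 55% of replicates also reaching it, limit read from the data; inconclusive means meets just one of the two conditions; inactive means meets neither condition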;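 further: plate controls were neutral control median for no effect and positive control median for full effect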
NIH3T3 tox – kills mouse NIH/3T3 fibroblasts; cytotoxicity (signal decrease), % at 8.35 µM; NIH/3T3 viability, CellTiter-Glo ATP luminescence, 90 h; 5,600 tested, 14% active; AID 651742; shares compounds with T cruzi growth-1;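 active means mean signal decrease across replicates above about 35% based on untreated-well scatter, with enough replicates individually passing, limit read from the data; inconclusive means no rule stated though some were filed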;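 further: 0% = median of neutral control wells and 100% = median of positive control wells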
3T3 cytotox 2 – NIH/3T3 (mouse) viability loss; inhibition, % at 24.9 µM; 5,600 tested, 56% active; NIH/3T3 viability, CellTiter-Glo ATP luminescence, 90 h; shares compounds with T cruzi growth-1;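 active means mean loss of cell viability signal at or above a set limit, and enough replicates individually reaching it; inconclusive means meets only the mean limit or only the replicate share; inactive means meets neither condition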;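 further: 0% = median of neutral control wells and 100% = median of positive control wells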
Starred values were filed as active, the others as inactive; u = inconclusive; x = not tested or not shown; ! = repeats disagree. Shown are actives, neighbours in structure and some others; about 5.9% of the full set was active somewhere.

SMILES	T cruzi growth-1	Pf Dd2 growth	KDM4C inh	IDH1 R132H inh	T cruzi growth-2	T cruzi growth-3	NIH3T3 tox	3T3 cytotox 2
CC1CCCC2=CC(OC2=O)C(C)(C)CCC1=O (stereo not drawn)	x	x	x	0	x	x	x	x
CCC(=O)N1CC[C@@H]2[C@H]1c1cc(C#Cc3cccc(F)c3)ccc1N(C)[C@H]2CO	101	-48	0	x	x	x	x	x
OC[C@@H]1[C@H](c2ccc(-c3ccccc3)cc2)[C@H]2CN(Cc3cncnc3)CCCCN12	101*	6	1	x	u	80	13	53*
C[C@@H]1CN([C@@H](C)CO)C(=O)c2cc(C#CCc3ccccc3)cnc2O[C@@H]1CN(C)C(=O)C1CCC1	23	-50	3	0	x	x	x	x
COc1ccc(CN(C)C[C@H]2OCCCC[C@H](C)Oc3ccc(NS(=O)(=O)c4ccc(Cl)cc4)cc3C(=O)N([C@H](C)CO)C[C@H]2C)cc1	94	u	0	0	x	x	x	x
Cc1cc(=O)[nH]c(SC(C)C(=O)Nc2ccc(Cl)cc2)n1 (stereo not drawn)	x	x	x	0	x	x	x	x
C[C@@H](NC(=O)C[C@H]1CC[C@H]2[C@@H](COC[C@H](O)CN2C(=O)Nc2cccc(Cl)c2)O1)c1ccccc1	110*	-42	1	x	105*	-1	10	46*
O=C(NCC[C@H]1CC[C@H](NS(=O)(=O)c2cccc(Cl)c2)[C@@H](CO)O1)c1cnccn1	144*	-2	-2	0	21	-29	-16	18
CC(C)NC(=O)Nc1cccc2c1O[C@H](CN(C)Cc1ccc(C(=O)Nc3ccccc3N)cc1)[C@H](C)CN([C@H](C)CO)C2=O	x	-22	0	0	x	x	x	x
CCCC#Cc1ccc2c(c1)O[C@@H](CN(C)S(C)(=O)=O)[C@H](C)CN([C@H](C)CO)S2(=O)=O	15	-12	0	0	x	x	x	x
CCCNC(=O)N1[C@H](CO)[C@@H](c2ccccc2)[C@H]1CNC(=O)c1ccccc1	48	12	-6	x	x	x	x	x
CCCN(C)C[C@@H]1OCCCC[C@@H](C)Oc2ccc(NC(=O)Nc3ccc(C(F)(F)F)cc3)cc2C(=O)N([C@H](C)CO)C[C@@H]1C	100*	-74	-2	x	107*	86	26	39*
C[C@H](CO)N1C[C@H](C)[C@H](CN(C)Cc2ccccc2)Oc2cc(/C=C/c3ccccc3)ccc2S1(=O)=O	103*	-32	0	0	100*	100*	-4	104*
Cc1ccc(S(=O)(=O)Nc2ccc3c(c2)C(=O)N([C@@H](C)CO)C[C@@H](C)[C@@H](CN(C)S(=O)(=O)c2ccc(C)cc2)OCCCC[C@H](C)O3)cc1	99*	-86*	0	x	110*	84	-21	27*
CO[C@@H](CN(C)S(=O)(=O)c1ccc(Cl)cc1)[C@@H](C)CN(Cc1ccccc1Cl)[C@H](C)CO	u	-52	3	-1	101*	-13	13	99*
C[C@@H]1CN([C@H](C)CO)C(=O)c2c(c3ccccc3n2C)-c2ccccc2CO[C@@H]1CN(C)S(=O)(=O)c1ccc(C#N)cc1	-12	-39	1	1	x	x	x	x
C[C@H]1CN([C@@H](C)CO)S(=O)(=O)c2ccc(C3=CCCC3)cc2O[C@H]1CN(C)Cc1ccccc1	97*	-40	1	0	96*	92	u	107*
CC(C)NC(=O)N1CCCCN2[C@H](CO)[C@H](c3ccc(C#Cc4ccccc4F)cc3)[C@H]2C1	109*	-33	-2	x	104*	107*	31	103*
O=C(CNC(=O)c1ccc([N+](=O)[O-])cc1)Nc1cccc(C(F)(F)F)c1	x	x	x	0	x	x	x	x
CCCNC(=O)[C@@H]1[C@@H](CO)[C@@H]2Cn3c(ccc(C4=CCCC4)c3=O)[C@@H]2N1C(=O)c1cnccn1	97*	-7	-1	x	22	0	-22	-3
O=C(NO)c1cccc(C(=O)N/N=C/c2cccs2)c1	x	x	x	0	x	x	x	x
COc1ccc(NC(=O)Nc2cccc3c2O[C@H](CN(C)Cc2ccc(Cl)c(Cl)c2)[C@H](C)CN([C@H](C)CO)C3=O)cc1	37	-22	0	x	x	x	x	x
C[C@@H]1CCCCO[C@H](CN(C)Cc2ccc3c(c2)OCO3)[C@H](C)CN([C@@H](C)CO)C(=O)c2cc(NC(=O)c3ccncc3)ccc2O1	112*	6	1	0	15	5	-4	-38

Screens (PubChem BioAssay)
